Assay results published in the EternaBench riboswitch data.

System: MS2 coat protein
Test: apparent Kd, MS2 coat protein; higher = weaker binding; RNA-MaP array; FMN 200 µM where present
Summary of the method: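 In 100 mM Tris-HCl pH 7.5, 80 mM KCl, 4 mM MgCl2, BSA, DTT, yeast tRNA and Tween-20, SNAP-549-labelled MS2 coat protein was titrated from 0.7 or 1.5 nM, doubling to 3 µM, over designs transcribed by stalled E. coli RNA polymerase on Illumina sequencing-chip clusters. This was done first without ligand, then with ligand held constant. After green signal was normalised to red-channel RNA signal and control-cluster median Fmax, the apparent Kd was taken as the median of filtered per-cluster binding-curve fits.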

[1] = designed as: OFF switch for flavin mononucleotide, no ligand
[2] = ligand present: flavin mononucleotide, designed as: OFF switch for flavin mononucleotide
[3] = designed as: ON switch for flavin mononucleotide, no ligand
[4] = ligand present: flavin mononucleotide, designed as: ON switch for flavin mononucleotide

Sequence	apparent Kd [1] [nM]	apparent Kd [2] [nM]	apparent Kd [3] [nM]	apparent Kd [4] [nM]
AAAGUGUAAGGAUAUGCUGCUCGUCACUUGCGUGAUGAGUAGCAGAAGGUACAUGAGGAUCACCCAUGUAAAAA	28.8	38.3	–	–
CAGCGCUGUCGAGAGGAUAUGCUGUGAUGGACAUGAGGAUCACCCAUGUUAGCGAUAGCAUUACUGUAGAAGGCUCUACAGCUGC	–	–	13.4	12.8
UGUUGUAUUACAGGAUAUCUAUUAGUAUUAUUUAGAGAAGGGUAUUCACAUGAGGAUCACCCAUGUAUAUACGAGGAAGUUGUG	–	–	46.9	48.4
AGUCGGAGCAGAGGAUAUACAUGAGGAUCACCCAUGUAAUAAAGUGAAGACUGGAAACAGUCAAUGUAGAAGGCUGCUCCGACA	27.2	210	–	–
UGUAUUAAUGGAGGAUAUCGAUAUCAAACAUGAGGAUCACCCAUGUUGAGGAUCACCCAUGUCCAUGAGAAGGCCGGCGUACUU	–	–	34.4	32.8
UUUUCAUCAUCAGGAUAUUAACGUGGGCUACUUUAAGAAGGGAUAGUGGGAGAGGAUGUGAAACAUGAGGAUCACCCAUGUUGU	–	–	14.2	10
ACGUGUUAUACAGGAUAUGUAUAGGUAUAAUCAUACAGUUAUUAAUUAAUGACAGAAGGGUAAACAUGAGGAUCACCCAUGUCA	511	248	–	–
GGCGCCCGGGCGGAGUCCCACACACAUGAGGAUCACCCAUGUAGAAGGCGCUGCCGCAAGGUCAGCGAGGAUAUACAUUAAGGA	14.8	45.8	–	–
ACCUCACAUGAGGAUCACCCAUGUUAGGAUAUCUCGAUGCUCCGCGGGCGGGAGCAUCAGAGAAGGAACGUGCA	20.1	21.8	–	–
UAAAAUUUACGAGGAUAUCCAAAGGUAGACAUAGGAGAAGGCGUACAUGAGGAUCACCCAUGUACCAAUAAAUGGGUUUCUCAA	20.8	57.8	–	–
GUAGCAUUGAGAGGAUAUCCAUACCGGAAACGGACAUGAGGAUCACCCAUGUCGCGAAAGCGGUGGGAGAAGGCUCUAUGCUAC	–	–	4.52	4.46
UAUAUAUAGUAAGGAUAUGUAUAUAUUUUAUCAACAGAAGGUACUGACAUGAGGAUCACCCAUGUUUUAGUGUGGGCAUGUAGA	68.7	70.8	–	–
AAGCUCGUGUGAGGAUAUGCCGCCGUUUCGGCUGCAGAAGGUGCUACGUUACAUGAGGAUCACCCAUGUCUCUGUUGUUUCGUA	–	–	42.6	49.7
CCGACGAAAAUCGGGCUACAUGAGGAUCACCCAUGUGCUUCACAGGAUAUGGUACGUAGUGAGUUCCAGAAGGGUGAUUAAUCU	–	–	205	129
UUUAUGUGAGGAUAUCAGUAGUAAAAAAAUAAAAUUACUACUGAGAAGGCACAUGAGGAUCACCCAUGUACUUC	40.2	30.5	–	–
UUGCGCUGUCGAGAGGAUAUGCGGUGUUGGACAUGAGGAUCACCCAUGUUAGCGAUUGCUUUACGGUAGAAGGCUCUUCAGCUGC	–	–	78.8	52.9
UACAUGAGGAUCACCCAUGUUAACAUGGUGUUGUUAUAUCUGAGAAGGGUAAUAUUACAUUAAGUACAGGAUAUCAUUGAUGUU	208	46.3	–	–
GUGUCGUCAGGAUAUCCUACAUAACUAUCGUUGUUACCAUUGGAGAAGGGACAUGAGGAUCACCCAUGUUUUCC	19.3	19.7	–	–
GUAGUUAGUAGAGGAUAUUAGUAUGUGUAAUAUUGAGAAGGUUACAUGAGGAUCACCCAUGUGAUCAAUCACUGUUAAGGUUGC	6.48	6.71	–	–
UGGACCGAGCUGUCGGUUGACUCUAAGGAUAUGACAUGAGGAUCACCCAUGUGGGAUCUAAAUUGUCAGAAGGUGGGUUCUGGG	95	51	–	–
AAAAUAUAAAGAGAGGAUAUCCAAAGAACCACAUGAGGAUCACCCAUGUAAAGAAAGAAUAAGUGGGAGAAGGCUCAAAUAAUAA	–	–	187	29.2
UUACAUACAAAGUUACAUGAGGAUCACCCAUGUUUAUUGGGAAGAAGGGUAACAUUAUUAAAUAUAUAGGAUAUUUCACAAUUG	–	–	558	359
GCGUCAGAAUUAAUUGUGACAGACAGAAGGCAAUAGUAUGUGACAGACAUGAGGAUCACCCAUGUUGAGGAUAUGUAUUGACAC	6.6	7.36	–	–
AUACAUGAGGAUCACCCAUGUUACAUGGCCUUGAUAGAUCGUAGAAGGAUGUUAUUAUUAAUUUCAUAGGAUAUACUAUUUAGU	95.1	72.9	–	–
GCGUUGUUGUAGAAGGUACAUGAAUACUUUUAUUACCUCAAGUAACAUGAGGAUCACCCAUGUAGUAAGGAUAUACAUGAACGC	–	–	35.1	24.3
CGAUAUAUGAAGGACGGAAACGUACAUGAGGAUCACCCAUGUAGAAGGCGAUCCGCAACGCGGAUCGAGGAUAUAUAGUAUACA	24.2	17.6	–	–
AUUCGUGAGUAGGAUAUGCUGUUGCCAGAACGAGUAGAAGGACUCACAUGAGGAUCACCCAUGUGGUGUCUAAG	19.9	170	–	–
AGGAGUAAAGGGAAUAACAUGAGGAUCACCCAUGUAUGGGAGAGAAGGCAUAUCGGAGGACGAUAUGAGGAUAUUUAAACUUUA	–	–	106	20.5

Sequence	apparent Kd [1] [nM]	apparent Kd [2] [nM]	apparent Kd [3] [nM]	apparent Kd [4] [nM]
GAGGAGCAAGGAUAUACGAGGAUAUGGUAGUUUGUAGAGUGACAUGAGGAUCACCCAUGUAGAAGGUGCGAGGG	64.2	52.9	–	–
GUACUGAAGCUUUGCUUUAGUCGUACAUGAGGAUCACCCAUGUAGGAUAUGGUAGGCUUUGCCUACUAGAAGGAUAGAGUGAUC	89.2	33.9	–	–
AAAAGACAUGAGGAUCACCCAUGUAAAGACGUAGGAGGAUAUGUCUUGAAAAAAGACUUGACAGAAGGCCUGUGUC	–	–	26.4	19
GGACGUCACAUGAACAUGAGGAUCACCCAUGUAAAUUCUCAUGAGGAUAUGGUUCCUAAUUGGAACCAGAAGGCGUGGACGUCC	–	–	957	430
UGAGUGCGUGUUAGGAUAUGGUUUGGUAUUUCGGGCUAGAAGGGACAUGAGGAUCACCCAUGUAAUUGAUAGGU	47	53	–	–
UUAAAACAUGAGGAUCACCCAUGUGAGGAUAUGAGCCGACUGUCCUGUCGGCAUGUAGUCAGAAGGUGCAGGGU	62.2	109	–	–
UAAUUUUGUCAAGGAUAUGUAAUAUAGAUUUGAAAACAUGAGGAUCACCCAUGUAUAUGGUGGGAACAGAAGGUGAAUGGAGAA	252	242	–	–
CCAGAUAUGUGAGGAUAUAUAGUGGAAUACACUAUAGAAGGUAUGUGAGAACAUGAGGAUCACCCAUGUCAUUGGAUAUCUGGA	–	–	33.5	38.1
UGUGUGUGGCAGGAUAUGCAGGUAGUAGGACGGGUAGAAGGGUCUACAUGAGGAUCACCCAUGUGGCCGGUUGG	16.8	18.1	–	–
UCGCUUGAAGGAUAUACGAUUCGUUGUGUUCGUGUCACCUGACAUGAGGAUCACCCAUGUAGAAGGUCACGCAG	18.6	24.6	–	–
UCGUGAAGGAUAGGAUAUGGACAUGAGGAUCACCCAUGUACAUGGGAAUGAAUACUGAAUUUGUACUAGAAGGGUUACAUAAAU	44.4	39.5	–	–
CAAUGCCUGUCGAUGCUCGACAUGAGGAUCACCCAUGUAUAGCAGGAUAUGCAGAACUGACUCGUGCAGAAGGGCUAUACCUAA	25.8	61.1	–	–
GCGUUCAUGUAGAAGGUACCUACAACAUAUUAUAAACGCUAGACACAUGAGGAUCACCCAUGUUGUAAGGAUAUACAUGAACGC	–	–	49	22
AGCUGUGGCAGAGGAUAUACCUCAAUAAUCCAUUGCAAAUAGCGAUGGACAUGAGGAUCACCCAUGUAGAAGGCUGUCUCAGCA	323	733	–	–
AGCUAGUCAGGAUAUACAAACAUGUCAAAAGACGUGAAGAGACAUGAGGAUCACCCAUGUAGAAGGGACUAGCA	26.6	70.9	–	–
AAAAGACAUGAGGAUCACCCAUGUAAAAACAUGAGAGGAUAUCAUCUGACUUCGGUCAGAUGAGAAGGCUCAUGUC	–	–	48.7	26.9
CUUUUGUGAGGAUAUCAGUAGUAAUACAAUAGUAUUACUACUGAGAAGGCACAUGAGGAUCACCCAUGUUCCUU	16	29.5	–	–
AUGGAUAUCACAGGAUAUGAUAUGGAUACCAUAUCAGAAGGGUGAUCCAUCCUCUGUAAAUACAUGAGGAUCACCCAUGUGUCC	–	–	15.6	15.6
AUCAGCACGUGAGGAUAUGCGUCACUGCGUCAGCAGUGUGGUAAGAUCACAUGAGGAUCACCCAUGUAGAAGGCACGAGCUGAU	34	460	–	–
AGCUCGGGUGCAGGAUAUCCGCCGGAUCGCAGUGGAGAAGGGCGCCAAGCGAACAUGAGGAUCACCCAUGUAUCGGAGCCGGAC	–	–	55.6	11.1
CGCUAGCGAAUAGUAAUAAAAGUACAGGAUAUGUUACAUGAGGAUCACCCAUGUAUUGGGUAAGAACAGAAGGGUACGCUAGCG	136	97.8	–	–
UUAUUACGAGGAUAUCGUUUUUAUCACAUGAGGAUCACCCAUGUAAUUUAUGUUUCGUUUCGAGAAGGCGUUUGUU	23.4	19.6	–	–
GGUUAAUAUCGAGGAUAUGUCUAGACACAUGAGGAUCACCCAUGUAUGUGUAUAGAAGGCGAUAUUAACAGCAUGUUACAUGCC	–	–	38.1	16.8
CGUGAACAUGAGGAUCACCCAUGUGAAAAACAUAGAGGAUAUGUCACGUGAGUGUAAAAGACAGAAGGCUAUCGUG	–	–	85.4	43
CGCUACGUUUCGUAGCAGCUAGGUGAGGAUAUUCAAUUUUUCACAUGAGGAUCACCCAUGUAUGUGAAGAAGGCGCCUAGAAAU	–	–	10.7	4.96
CCCGUGUGUUAAGGAUAUGGCAGGCGCGUUGAACCAGAAGGUAGCACAUGAGGAUCACCCAUGUGAAUGCUCACGACUCGAGCA	40.1	23.6	–	–
AAAAGGUGAGGAUAUACAUGAGGAUCACCCAUGUAGAAAGGAAGUGUAAAAAAAAAGUGUAGAAGGCAUCAUGA	58.7	60.6	–	–
